# Measured values reported in ChEMBL document CHEMBL4265950, “Discovery of furyl/thienyl β-carboline derivatives as potent and selective PDE5 inhibitors with excellent vasorelaxant effect” (Eur J Med Chem, 2018).
# Tests used:
# [1] = molecular target: T1, cGMP-specific 3',5'-cyclic phosphodiesterase (Homo sapiens, UniProt O76074); assay: Inhibition of full length recombinant human N-terminal GST-tagged PDE5A1 expressed in baculovirus infected sf9 cells at 100 nM using FAM-cyclic-3',5-GMP as substrate after 1 hr by fluorescence polarization assay relative to control
# Summary of the method: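 Single-point test at 100 nM, reported as percent inhibition. Human PDE5 at 15 ng/mL with 100 nM FAM-cGMP in MOPS pH 7.5 buffer (MgCl2, EDTA, BSA, DTT), 1% DMSO final, 60 min at 25 °C. Binding agent added for 1 h, then fluorescence polarization read at […] nm.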
# [2] = molecular target: T1, cGMP-specific 3',5'-cyclic phosphodiesterase; assay: Inhibition of full length recombinant human N-terminal GST-tagged PDE5A1 expressed in baculovirus infected sf9 cells using FAM-cyclic-3',5-GMP as substrate after 1 hr by fluorescence polarization assay
# [3] = molecular target: Cone cGMP-specific 3',5'-cyclic phosphodiesterase subunit alpha' (Homo sapiens, UniProt P51160); assay: Inhibition of full length recombinant human N-terminal GST-tagged PDE6C expressed in baculovirus infected sf9 cells using […] as substrate after 1 hr by fluorescence polarization assay
# [4] = molecular target: Dual specificity calcium/calmodulin-dependent 3',5'-cyclic nucleotide phosphodiesterase 1A (Homo sapiens, UniProt P54750); assay: Inhibition of full length recombinant human N-terminal GST-tagged PDE1A expressed in baculovirus infected sf9 cells using FAM-cyclic-3',5-AMP as substrate after 1 hr by fluorescence polarization assay
# Summary of the method: (§1)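 Fluorescence polarization assay run at 25 °C for 60 min in 40 mM MOPS pH 7.5, 0.5 mM EDTA, 15 mM MgCl2, 0.15 mg/mL BSA, 1 mM DTT, 0.05% ProClin 200. Contained 15 ng/mL PDE isoform and 100 nM FAM-cGMP or FAM-cAMP according to isoform, with 1% DMSO final. Binding agent added for 1 h at 25 °C; read at […] nm. IC50 from normalized nonlinear dose-response fit.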
# [5] = molecular target: 3',5'-cyclic-AMP phosphodiesterase 4A (Homo sapiens, UniProt P27815); assay: Inhibition of full length recombinant human N-terminal GST-tagged PDE4A1A expressed in baculovirus infected sf9 cells using FAM-cyclic-3',5-AMP as substrate after 1 hr by fluorescence polarization assay
# [6] = molecular target: cGMP-inhibited 3',5'-cyclic phosphodiesterase 3B (Homo sapiens, UniProt Q13370); assay: Inhibition of recombinant human N-terminal GST-tagged PDE3B (592 to end residues) expressed in baculovirus infected sf9 cells using FAM-cyclic-3',5-AMP as substrate after 1 hr by fluorescence polarization assay; summary of the method: as §1
# [7] = molecular target: Dual 3',5'-cyclic-AMP and -GMP phosphodiesterase 11A (Homo sapiens, UniProt Q9HCR9); assay: Inhibition of full length recombinant human N-terminal GST-tagged PDE11A4 expressed in baculovirus infected sf9 cells using FAM-cyclic-3',5-AMP as substrate after 1 hr by fluorescence polarization assay
# [8] = molecular target: cGMP-dependent 3',5'-cyclic phosphodiesterase (Homo sapiens, UniProt O00408); assay: Inhibition of recombinant human N-terminal FLAG-tagged PDE2A (2 to 941 residues) expressed in baculovirus infected sf9 cells using FAM-cyclic-3',5-AMP as substrate after 1 hr by fluorescence polarization assay; summary of the method: as §1
# Homo sapiens [9] = organism: Homo sapiens; assay: Selectivity index, ratio of IC50 for inhibition of full length recombinant human N-terminal GST-tagged PDE6C expressed in baculovirus infected sf9 cells to IC50 for inhibition of full length recombinant human N-terminal GST-tagged PDE5A1 expressed in baculovirus infected sf9 cells
# Homo sapiens [10] = organism: Homo sapiens; assay: Selectivity index, ratio of IC50 for inhibition of full length recombinant human N-terminal GST-tagged PDE11A4 expressed in baculovirus infected sf9 cells to IC50 for inhibition of full length recombinant human N-terminal GST-tagged PDE5A1 expressed in baculovirus infected sf9 cells
# Chain of cGMP-dependent 3',5'-cyclic phosphodiesterase (O00408 whole entry, the tested form may be a part): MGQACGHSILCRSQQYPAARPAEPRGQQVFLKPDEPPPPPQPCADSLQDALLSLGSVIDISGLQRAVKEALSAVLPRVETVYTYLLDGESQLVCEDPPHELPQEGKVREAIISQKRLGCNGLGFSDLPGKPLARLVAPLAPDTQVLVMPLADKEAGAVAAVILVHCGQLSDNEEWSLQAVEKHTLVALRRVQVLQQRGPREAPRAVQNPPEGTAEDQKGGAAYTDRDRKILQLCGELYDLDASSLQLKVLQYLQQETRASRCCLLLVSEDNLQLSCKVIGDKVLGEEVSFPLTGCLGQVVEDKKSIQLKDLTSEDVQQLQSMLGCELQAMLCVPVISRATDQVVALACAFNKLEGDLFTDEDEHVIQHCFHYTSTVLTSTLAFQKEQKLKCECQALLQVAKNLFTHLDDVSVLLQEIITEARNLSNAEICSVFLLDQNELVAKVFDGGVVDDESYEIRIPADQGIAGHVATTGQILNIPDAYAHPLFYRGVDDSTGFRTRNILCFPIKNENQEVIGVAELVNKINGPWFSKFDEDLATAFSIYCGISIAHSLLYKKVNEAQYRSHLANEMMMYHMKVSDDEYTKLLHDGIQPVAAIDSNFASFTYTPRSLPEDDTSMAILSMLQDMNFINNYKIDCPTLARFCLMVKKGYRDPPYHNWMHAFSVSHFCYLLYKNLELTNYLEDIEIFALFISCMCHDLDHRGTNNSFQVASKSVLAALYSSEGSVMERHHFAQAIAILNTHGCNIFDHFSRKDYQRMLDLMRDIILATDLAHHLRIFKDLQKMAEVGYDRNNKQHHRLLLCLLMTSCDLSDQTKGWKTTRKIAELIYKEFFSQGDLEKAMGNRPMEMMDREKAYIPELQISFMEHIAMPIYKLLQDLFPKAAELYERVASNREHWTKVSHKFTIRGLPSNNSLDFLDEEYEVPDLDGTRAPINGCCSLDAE
# Chain of 3',5'-cyclic-AMP phosphodiesterase 4A (P27815 whole entry): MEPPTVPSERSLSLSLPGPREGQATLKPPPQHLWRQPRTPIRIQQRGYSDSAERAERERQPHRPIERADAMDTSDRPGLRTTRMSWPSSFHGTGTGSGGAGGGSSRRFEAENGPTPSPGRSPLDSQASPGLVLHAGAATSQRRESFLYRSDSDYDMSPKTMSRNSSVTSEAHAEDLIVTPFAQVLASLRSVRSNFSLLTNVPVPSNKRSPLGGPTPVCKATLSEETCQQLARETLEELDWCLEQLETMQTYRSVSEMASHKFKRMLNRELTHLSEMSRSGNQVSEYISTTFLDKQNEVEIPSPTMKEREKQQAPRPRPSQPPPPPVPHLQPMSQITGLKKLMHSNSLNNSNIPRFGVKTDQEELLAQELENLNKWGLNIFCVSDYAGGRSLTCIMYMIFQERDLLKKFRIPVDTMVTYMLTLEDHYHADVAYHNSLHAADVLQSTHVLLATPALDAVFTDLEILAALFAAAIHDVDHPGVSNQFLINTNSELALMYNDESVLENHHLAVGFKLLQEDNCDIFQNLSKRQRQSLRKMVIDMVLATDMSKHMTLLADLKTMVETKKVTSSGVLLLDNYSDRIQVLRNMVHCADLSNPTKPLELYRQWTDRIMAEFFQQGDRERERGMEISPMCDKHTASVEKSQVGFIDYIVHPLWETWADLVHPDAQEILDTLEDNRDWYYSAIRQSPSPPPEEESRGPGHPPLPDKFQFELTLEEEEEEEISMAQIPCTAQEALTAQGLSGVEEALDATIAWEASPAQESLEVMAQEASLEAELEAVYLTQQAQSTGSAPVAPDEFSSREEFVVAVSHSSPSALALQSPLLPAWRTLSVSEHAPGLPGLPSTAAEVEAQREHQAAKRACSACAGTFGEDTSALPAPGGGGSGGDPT
# Chain of Dual specificity calcium/calmodulin-dependent 3',5'-cyclic nucleotide phosphodiesterase 1A (P54750 whole entry, canonical isoform): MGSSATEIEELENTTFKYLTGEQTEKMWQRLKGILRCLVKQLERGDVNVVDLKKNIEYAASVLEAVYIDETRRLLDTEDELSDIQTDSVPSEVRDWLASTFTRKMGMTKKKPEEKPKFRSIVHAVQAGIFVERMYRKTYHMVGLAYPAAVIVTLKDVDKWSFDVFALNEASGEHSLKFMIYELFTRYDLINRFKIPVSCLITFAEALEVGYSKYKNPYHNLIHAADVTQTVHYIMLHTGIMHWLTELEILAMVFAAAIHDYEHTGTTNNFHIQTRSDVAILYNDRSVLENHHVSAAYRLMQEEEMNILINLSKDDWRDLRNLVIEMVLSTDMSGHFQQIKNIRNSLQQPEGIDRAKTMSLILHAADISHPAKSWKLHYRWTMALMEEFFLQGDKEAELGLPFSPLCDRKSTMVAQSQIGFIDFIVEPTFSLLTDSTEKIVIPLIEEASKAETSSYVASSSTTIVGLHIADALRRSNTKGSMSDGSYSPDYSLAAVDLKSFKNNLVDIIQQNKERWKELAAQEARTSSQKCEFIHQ
# Chain of Cone cGMP-specific 3',5'-cyclic phosphodiesterase subunit alpha' (P51160 whole entry): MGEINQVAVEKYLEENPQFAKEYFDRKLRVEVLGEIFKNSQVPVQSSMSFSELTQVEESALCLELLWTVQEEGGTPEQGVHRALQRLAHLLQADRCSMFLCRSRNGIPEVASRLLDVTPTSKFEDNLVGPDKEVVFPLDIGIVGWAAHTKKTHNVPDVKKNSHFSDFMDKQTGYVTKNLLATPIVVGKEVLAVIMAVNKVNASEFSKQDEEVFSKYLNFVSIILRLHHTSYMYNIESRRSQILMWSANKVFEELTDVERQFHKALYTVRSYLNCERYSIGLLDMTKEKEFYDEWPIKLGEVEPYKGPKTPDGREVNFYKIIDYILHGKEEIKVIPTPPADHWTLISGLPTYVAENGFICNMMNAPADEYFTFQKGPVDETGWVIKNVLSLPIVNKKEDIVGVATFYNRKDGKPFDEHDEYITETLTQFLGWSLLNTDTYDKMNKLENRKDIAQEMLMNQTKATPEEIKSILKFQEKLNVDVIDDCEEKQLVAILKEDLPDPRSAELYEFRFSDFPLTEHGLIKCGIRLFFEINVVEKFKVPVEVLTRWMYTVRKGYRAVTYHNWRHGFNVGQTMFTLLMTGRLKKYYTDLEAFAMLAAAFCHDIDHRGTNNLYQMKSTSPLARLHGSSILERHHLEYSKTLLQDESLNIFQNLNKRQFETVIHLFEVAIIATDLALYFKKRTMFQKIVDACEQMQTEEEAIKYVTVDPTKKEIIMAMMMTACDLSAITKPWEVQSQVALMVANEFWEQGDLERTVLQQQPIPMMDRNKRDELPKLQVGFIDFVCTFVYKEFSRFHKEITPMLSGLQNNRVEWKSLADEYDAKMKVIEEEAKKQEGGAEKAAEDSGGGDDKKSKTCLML
# Chain of cGMP-inhibited 3',5'-cyclic phosphodiesterase 3B (Q13370 whole entry): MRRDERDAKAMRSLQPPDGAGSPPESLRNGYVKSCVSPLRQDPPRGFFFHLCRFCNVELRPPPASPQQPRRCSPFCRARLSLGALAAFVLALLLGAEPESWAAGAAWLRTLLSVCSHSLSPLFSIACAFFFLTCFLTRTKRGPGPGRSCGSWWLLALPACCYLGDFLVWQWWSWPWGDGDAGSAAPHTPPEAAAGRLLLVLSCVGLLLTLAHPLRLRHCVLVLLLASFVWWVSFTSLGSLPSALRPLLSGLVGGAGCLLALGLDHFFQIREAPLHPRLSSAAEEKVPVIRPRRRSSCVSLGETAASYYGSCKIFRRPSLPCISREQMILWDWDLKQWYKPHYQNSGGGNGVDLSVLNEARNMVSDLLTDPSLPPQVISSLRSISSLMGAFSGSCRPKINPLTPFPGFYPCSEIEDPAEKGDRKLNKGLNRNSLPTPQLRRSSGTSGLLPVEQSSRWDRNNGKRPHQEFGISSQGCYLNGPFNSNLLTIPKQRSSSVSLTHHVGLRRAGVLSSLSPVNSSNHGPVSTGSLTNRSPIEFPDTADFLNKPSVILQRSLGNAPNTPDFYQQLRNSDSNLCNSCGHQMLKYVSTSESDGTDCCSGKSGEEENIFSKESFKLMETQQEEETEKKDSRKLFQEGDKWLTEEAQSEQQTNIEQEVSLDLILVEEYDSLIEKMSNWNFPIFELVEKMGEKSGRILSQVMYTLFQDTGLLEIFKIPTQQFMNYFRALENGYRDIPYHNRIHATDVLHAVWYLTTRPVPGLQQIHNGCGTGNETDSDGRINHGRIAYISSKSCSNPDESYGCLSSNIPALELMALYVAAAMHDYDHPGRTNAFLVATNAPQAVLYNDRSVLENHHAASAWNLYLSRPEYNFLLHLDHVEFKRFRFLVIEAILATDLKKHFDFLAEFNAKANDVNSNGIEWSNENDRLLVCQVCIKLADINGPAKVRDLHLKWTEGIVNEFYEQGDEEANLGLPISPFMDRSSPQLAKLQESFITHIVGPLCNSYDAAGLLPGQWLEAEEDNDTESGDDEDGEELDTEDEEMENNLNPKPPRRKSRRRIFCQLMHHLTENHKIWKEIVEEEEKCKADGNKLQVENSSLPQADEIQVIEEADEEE
SMILES,inhibition [1] [%],IC50 [2] [nM],further results
CCc1ccc(C(=O)c2[nH]c3ccccc3c2C[C@H]2NC(=O)N(CC)C2=O)s1,11.1,,
CN1CC(=O)N2[C@H](c3ccco3)c3[nH]c4ccccc4c3C[C@@H]2C1=O,48.1,,
CCc1ccc([C@H]2c3[nH]c4ccccc4c3C[C@H]3C(=O)N(CC)C(=O)N23)o1,62.2,81.2,
CCc1ccc([C@H]2c3[nH]c4ccccc4c3C[C@@H]3C(=O)N(CC)C(=O)N23)o1,83.6,27.6,IC50 [3]: 10 nM; IC50 [4]: > 20000 nM; IC50 [5]: > 10000 nM; IC50 [6]: > 20000 nM; IC50 [7]: 802 nM; IC50 [8]: > 20000 nM; Ratio IC50 (Homo sapiens [9]): 0.4; Ratio IC50 (Homo sapiens [10]): 29
CCc1ccc(C(=O)c2[nH]c3ccccc3c2CCNc2ccc(-c3ccccn3)cn2)o1,16.1,,
O=C(c1cc2ccccc2o1)c1[nH]c2ccccc2c1CCNc1ccc(-c2ccccn2)cn1,17.7,,
CCc1ccc(C(=O)c2[nH]c3ccccc3c2CCNc2ncc(-c3ccc(OC)c(OC)c3)cn2)o1,29.1,,
Cc1cc(C(=O)c2[nH]c3ccccc3c2CCNc2ccc(-c3ccccn3)cn2)sc1C,1.7,,
CCN1C(=O)[C@@H]2Cc3c([nH]c4ccccc34)[C@H](c3sccc3C)N2C1=O,27.7,,
COc1cccc2cc(C(=O)c3[nH]c4ccccc4c3CCNc3ccc(-c4ccccn4)cn3)oc12,23.9,,
CN1CC(=O)N2[C@H](c3sccc3Br)c3[nH]c4ccccc4c3C[C@@H]2C1=O,67.2,80.2,
CCc1ccc(C(=O)c2[nH]c3ccccc3c2C[C@@H]2NC(=O)N(CC)C2=O)s1,27.3,,
Cc1ccc([C@H]2c3[nH]c4ccccc4c3C[C@@H]3C(=O)N(C)CC(=O)N23)o1,40.5,,
Cc1ccc(C(=O)c2[nH]c3ccccc3c2CCNc2ccc(-c3ccccn3)cn2)o1,23.7,,
Cc1ccsc1[C@H]1c2[nH]c3ccccc3c2C[C@@H]2C(=O)N(C)CC(=O)N12,57.4,97.5,
Cc1ccc([C@@H]2c3[nH]c4ccccc4c3C[C@@H]3C(=O)N(C)CC(=O)N23)o1,89.5,36.9,
Cc1ccsc1[C@@H]1c2[nH]c3ccccc3c2C[C@@H]2C(=O)N(C)CC(=O)N12,66.7,50.2,
CCN1C(=O)[C@@H]2Cc3c([nH]c4ccccc34)[C@@H](c3sccc3C)N2C1=O,76.1,21.4,IC50 [3]: 13 nM; IC50 [4]: > 20000 nM; IC50 [5]: > 10000 nM; IC50 [6]: > 20000 nM; IC50 [7]: 155 nM; IC50 [8]: > 20000 nM; Ratio IC50 (Homo sapiens [9]): 0.6; Ratio IC50 (Homo sapiens [10]): 7
Cc1ccc(C(=O)c2[nH]c3ccccc3c2CCNc2ccc(-c3ccccn3)cn2)s1,20.4,,
CN1CC(=O)N2[C@@H](c3ccco3)c3[nH]c4ccccc4c3C[C@@H]2C1=O,35.2,,
CN1CC(=O)N2[C@@H](c3sccc3Br)c3[nH]c4ccccc4c3C[C@@H]2C1=O,41.6,,
CCc1ccc(C(=O)c2[nH]c3ccccc3c2C[C@@H]2NC(=O)CN(C)C2=O)s1,23.3,,
CCc1ccc(C(=O)c2[nH]c3ccccc3c2CCNc2ncc(-c3ccc(OC)c(OC)c3)cn2)s1,24.7,,
CCCc1ccc(C(=O)c2[nH]c3ccccc3c2CCNc2ccc(-c3ccccn3)cn2)s1,18.3,,
CCc1ccc(C(=O)c2[nH]c3ccccc3c2C[C@H]2NC(=O)CN(C)C2=O)s1,21.1,,

# Continued, in another order:
inhibition [1] [%],IC50 [2] [nM],SMILES,further results
39.8,,CN1CC(=O)N2[C@@H](c3ccc(Br)s3)c3[nH]c4ccccc4c3C[C@@H]2C1=O,
38.8,,CCc1ccc([C@H]2c3[nH]c4ccccc4c3C[C@@H]3C(=O)N(C)CC(=O)N23)s1,
39.1,,CCc1ccc([C@H]2c3[nH]c4ccccc4c3C[C@@H]3C(=O)N(C)CC(=O)N23)o1,
39.2,,CCc1ccc(C2c3[nH]c4ccccc4c3CCN2c2ccc(-c3ccccn3)cn2)o1 (centres undefined),
35.9,,CCCCN1C(=O)[C@@H]2Cc3c([nH]c4ccccc34)[C@H](c3ccc(CC)s3)N2C1=O,
86.7,19.9,CCc1ccc([C@H]2c3[nH]c4ccccc4c3C[C@H]3C(=O)N(C)CC(=O)N23)s1,IC50 [3]: > 1000 nM; IC50 [4]: > 20000 nM; IC50 [5]: > 10000 nM; IC50 [6]: > 20000 nM; IC50 [7]: > 1000 nM; IC50 [8]: > 20000 nM; Ratio IC50 (Homo sapiens [9]): > 50; Ratio IC50 (Homo sapiens [10]): > 50
40.2,,Cc1ccc([C@H]2c3[nH]c4ccccc4c3C[C@@H]3C(=O)N(C)CC(=O)N23)s1,
76.2,36.4,CCCCN1C(=O)[C@H]2Cc3c([nH]c4ccccc34)[C@@H](c3ccc(CC)s3)N2C1=O,IC50 [3]: > 1000 nM; IC50 [4]: > 20000 nM; IC50 [5]: > 10000 nM; IC50 [6]: > 20000 nM; IC50 [7]: 386 nM; IC50 [8]: > 20000 nM; Ratio IC50 (Homo sapiens [9]): > 27; Ratio IC50 (Homo sapiens [10]): 10
33.7,,CCc1ccc(C2c3[nH]c4ccccc4c3CCN2C(=O)/C=C/c2cccc(Br)c2)s1 (centres undefined),
47.6,177,CCc1ccc(C2c3[nH]c4ccccc4c3CCN2c2ncc(-c3ccc(OC)c(OC)c3)cn2)o1 (centres undefined),
69,56.4,CCc1ccc([C@H]2c3[nH]c4ccccc4c3C[C@H]3C(=O)N(C)CC(=O)N23)o1,
41.3,,CCNC(=O)N1[C@H](c2ccc(CC)s2)c2[nH]c3ccccc3c2C[C@@H]1C(=O)OC,
47.4,235,CCc1ccc(C2c3[nH]c4ccccc4c3CCN2C(=O)/C=C/c2ccc(C(=O)O)cc2)s1 (centres undefined),
72.7,61,CCc1ccc([C@@H]2c3[nH]c4ccccc4c3C[C@H]3C(=O)N(C)CC(=O)N23)s1,
79.4,30.3,CCCCN1C(=O)[C@@H]2Cc3c([nH]c4ccccc34)[C@@H](c3ccc(CC)s3)N2C1=O,IC50 [3]: 107 nM; IC50 [4]: > 20000 nM; IC50 [5]: > 10000 nM; IC50 [6]: > 20000 nM; IC50 [7]: > 1000 nM; IC50 [8]: > 20000 nM; Ratio IC50 (Homo sapiens [9]): 4; Ratio IC50 (Homo sapiens [10]): > 33
17.5,,COc1cccc2cc(C3c4[nH]c5ccccc5c4CCN3c3ccc(-c4ccccn4)cn3)oc12 (centres undefined),
28,,CCCc1ccc(C2c3[nH]c4ccccc4c3CCN2c2ccc(-c3ccccn3)cn2)s1 (centres undefined),
38.1,,Cc1ccc(C2c3[nH]c4ccccc4c3CCN2c2ccc(-c3ccccn3)cn2)s1 (centres undefined),
15.2,,c1ccc(-c2ccc(N3CCc4c([nH]c5ccccc45)C3c3cc4ccccc4o3)nc2)nc1 (centres undefined),
43.9,,CCc1ccc(C2c3[nH]c4ccccc4c3CCN2C(=O)/C=C/c2ccc(C(=O)OC)cc2)s1 (centres undefined),
27.6,,CCc1ccc(C2c3[nH]c4ccccc4c3CCN2c2ncc(-c3ccc(OC)c(OC)c3)cn2)s1 (centres undefined),
21.2,,Cc1cc(C2c3[nH]c4ccccc4c3CCN2c2ccc(-c3ccccn3)cn2)sc1C (centres undefined),
23.2,,Cc1ccc(C2c3[nH]c4ccccc4c3CCN2c2ccc(-c3ccccn3)cn2)o1 (centres undefined),
44.1,383,CCc1ccc([C@H]2c3[nH]c4ccccc4c3C[C@H]3C(=O)N(CC)C(=O)N23)s1,
69.4,39.7,CCc1ccc(C2c3[nH]c4ccccc4c3C(=O)CN2c2ncc(-c3ccc(OC)c(OC)c3)cn2)s1 (centres undefined),IC50 [3]: 253 nM; IC50 [7]: 153 nM; Ratio IC50 (Homo sapiens [9]): 6; Ratio IC50 (Homo sapiens [10]): 4
37.9,,CCCCN1C(=O)[C@H]2Cc3c([nH]c4ccccc34)[C@H](c3ccc(CC)s3)N2C1=O,
41.1,,CCc1ccc([C@@H]2c3[nH]c4ccccc4c3C[C@H]3C(=O)N(C)CC(=O)N23)o1,
45.8,155,CCc1ccc([C@H]2c3[nH]c4ccccc4c3C[C@@H]3C(=O)N(CC)C(=O)N23)s1,
